Measured values published in ChEMBL document CHEMBL2176871, “Development of ligands at γ-aminobutyrric acid type A (GABAA) receptor subtype as new agents for pain relief” (Bioorg Med Chem, 2011).
The source made the active and inactive calls.

How the values were obtained:
Bos taurus = organism: Bos taurus; assay: Displacement of [3H]Ro151788 from GABA(A)/BzR in bovine cerebral cortex membrane at 10 uM; format: cell membranes
Summary of the method: (§1)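 Bovine cerebral cortex membranes in 50 mM Tris-citrate pH 7.4; [3H]flumazenil displacement. Compounds first tested at a fixed 10 µM; Ki determined only when inhibition exceeded 80%, using at least six concentrations. Five experiments run in triplicate; IC50 obtained by iterative curve fitting and converted to Ki with the Cheng–Prusoff equation.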

[1] = Displacement of [3H]Ro151788 from GABA(A)/BzR in bovine cerebral cortex membrane; format: cell membranes, Bos taurus; summary of the method: as §1
Mus musculus [2] = assay: Antihyperalgesic activity against streptozotocin-induced hyperalgesia in Swiss albino mouse […] assessed as licking latency time at 30 mg/kg, po after 60 mins by hot plate test (reference value: 9.3 +/- 0.7 secs); format: functional
Mus musculus [3] = assay: Antihyperalgesic activity Swiss albino mouse […] assessed as licking latency time at 30 mg/kg, po after 60 mins by hot plate test (reference value: 16.9 +/- 0.8 secs); format: functional
Summary of the method: (§2)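 Hot plate at 52.5 ± 0.1 °C in non-diabetic male Swiss mice. Latency to licking of fore or hind paws was timed before dosing and every 15 min up to 60 min after oral dosing. Mice with pretest latencies below 12 s or above 18 s were excluded. Cut-off was 45 s.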

Mus musculus [4] = assay: Antihyperalgesic activity against streptozotocin-induced hyperalgesia in Swiss albino mouse […] assessed as licking latency time at 30 mg/kg, po after 45 mins by hot plate test (reference value: 9.3 +/- 0.7 secs); format: functional
Mus musculus [5] = assay: Antihyperalgesic activity Swiss albino mouse […] assessed as licking latency time at 30 mg/kg, po after 45 mins by hot plate test (reference value: 16.9 +/- 0.8 secs); format: functional; summary of the method: as §2
Mus musculus [6] = assay: Antihyperalgesic activity against streptozotocin-induced hyperalgesia in Swiss albino mouse […] assessed as licking latency time at 30 mg/kg, po after 30 mins by hot plate test (reference value: 9.3 +/- 0.7 secs); format: functional
Mus musculus [7] = assay: Antihyperalgesic activity Swiss albino mouse […] assessed as licking latency time at 30 mg/kg, po after 30 mins by hot plate test (reference value: 16.9 +/- 0.8 secs); format: functional; summary of the method: as §2
Mus musculus [8] = assay: Antihyperalgesic activity against streptozotocin-induced hyperalgesia in Swiss albino mouse […] assessed as licking latency time at 30 mg/kg, po after 15 mins by hot plate test (reference value: 9.3 +/- 0.7 secs); format: functional
Mus musculus [9] = assay: Antihyperalgesic activity Swiss albino mouse […] assessed as licking latency time at 30 mg/kg, po after 15 mins by hot plate test (reference value: 16.9 +/- 0.8 secs); format: functional; summary of the method: as §2
Mus musculus [10] = assay: Anxiolytic-like activity in Swiss albino mouse at 30 mg/kg, po after 30 mins by light/dark box test; format: functional, organism-based; set-up: dose 30 mg/kg
Summary of the method: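 Male Swiss mice tested in a two-compartment light/dark box. Transfers between compartments and time spent in the lit side recorded. Compound given po 30 min before testing, in 10 ml/kg; flumazenil given i.p. for antagonism; 8 mice per group.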

Mus musculus [11] = assay: Analgesic activity in Swiss albino mouse abdominal constriction model assessed as decrease in number of acetic acid-induced writhing at 30 to 60 mg/kg, po after 30 mins; format: functional, organism-based; settings: Abdomen
Summary of the method: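 Male Swiss albino mice (23–30 g). Compounds given po in 1% CMC vehicle 30 min before the test. Acetic acid 0.6% injected i.p. at 10 ml/kg. Stretching movements were counted for 10 min, starting 5 min after the acetic acid injection. 8–15 mice per group.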

Mus musculus [12] = assay: Anticonvulsant activity in Swiss albino mouse […] assessed as protection against intraperitoneally administered pentylenetetrazol-induced seizures at 30 mg/kg, po after 30 mins; format: functional
Summary of the method: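 Male Swiss albino mice. Compounds given po and PTZ 90 mg/kg injected 30 min later; PTZ was dissolved in 0.9% NaCl saline. Clonic generalized convulsions were recorded over 30 min. Each value is the mean of 10 mice. The methods give the PTZ route as s.c. and the table footnote gives it as ip.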

Rattus norvegicus [13] = assay: Antinociceptive activity in Sprague-Dawley rat mononeuropathy pain model assessed as increase in injured paw pressure at 30 mg/kg, po after 45 mins by paw pressure test relative to non-treated control; format: functional
Summary of the method: (§3)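 Chronic constriction injury: loose ligatures placed on the common sciatic nerve under chloral hydrate; contralateral sham dissection. Tested 14 days after surgery. Paw pressure applied at 32 g/s; threshold taken as the force causing the first struggle; cut-off 250 g; pretest outliers (<40 g or >75 g) excluded. Oral dosing in 10 ml/kg; read at 15, 30 and 45 min; compared with a CMC-treated group.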

Rattus norvegicus [14] = assay: Antinociceptive activity in Sprague-Dawley rat mononeuropathy pain model assessed as increase in injured paw pressure at 30 mg/kg, po after 30 mins by paw pressure test relative to non-treated control; format: functional; summary of the method: as §3
Rattus norvegicus [15] = assay: Antinociceptive activity in Sprague-Dawley rat mononeuropathy pain model assessed as increase in injured paw pressure at 30 mg/kg, po after 15 mins by paw pressure test relative to non-treated control; format: functional; summary of the method: as §3
Rattus norvegicus [16] = assay: Antinociceptive activity in Sprague-Dawley rat mononeuropathy pain model assessed as increase in injured paw pressure at 10 mg/kg, po after 45 mins by paw pressure test relative to non-treated control; format: functional; summary of the method: as §3
Rattus norvegicus [17] = assay: Antinociceptive activity in Sprague-Dawley rat mononeuropathy pain model assessed as increase in injured paw pressure at 10 mg/kg, po after 30 mins by paw pressure test relative to non-treated control; format: functional; summary of the method: as §3
Rattus norvegicus [18] = assay: Antinociceptive activity in Sprague-Dawley rat mononeuropathy pain model assessed as increase in injured paw pressure at 10 mg/kg, po after 15 mins by paw pressure test relative to non-treated control; format: functional; summary of the method: as §3
Rattus norvegicus [19] = assay: Toxicity in Sprague-Dawley rat mononeuropathy pain model assessed as effect on contralateral paw pressure at 30 mg/kg, po after 45 mins by paw pressure test; format: organism-based; set-up: dose 30 mg/kg, route oral; settings: in vivo, 0.75 h
Summary of the method: (§4)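 Same sciatic-ligation rat model, 14 days after surgery. Threshold measured on the non-operated contralateral hind paw by analgesimeter at 32 g/s; first-struggle endpoint; 250 g cut-off; pretest rats outside 40–75 g rejected. Compound given po in 10 ml/kg; readings at 15, 30 and 45 min.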

Rattus norvegicus [20] = assay: Toxicity in Sprague-Dawley rat mononeuropathy pain model assessed as effect on contralateral paw pressure at 30 mg/kg, po after 30 mins by paw pressure test; format: organism-based; set-up: dose 30 mg/kg, route oral; settings: in vivo, 0.5 h; summary of the method: as §4
Rattus norvegicus [21] = assay: Toxicity in Sprague-Dawley rat mononeuropathy pain model assessed as effect on contralateral paw pressure at 30 mg/kg, po after 15 mins by paw pressure test; format: organism-based; set-up: dose 30 mg/kg, route oral; settings: in vivo, 0.25 h; summary of the method: as §4
Rattus norvegicus [22] = assay: Toxicity in Sprague-Dawley rat mononeuropathy pain model assessed as effect on contralateral paw pressure at 10 mg/kg, po after 45 mins by paw pressure test; format: organism-based; set-up: dose 10 mg/kg, route oral; settings: in vivo, 0.75 h; summary of the method: as §4
Rattus norvegicus [23] = assay: Toxicity in Sprague-Dawley rat mononeuropathy pain model assessed as effect on contralateral paw pressure at 10 mg/kg, po after 30 mins by paw pressure test; format: organism-based; set-up: dose 10 mg/kg, route oral; settings: in vivo, 0.5 h; summary of the method: as §4
Rattus norvegicus [24] = assay: Toxicity in Sprague-Dawley rat mononeuropathy pain model assessed as effect on contralateral paw pressure at 10 mg/kg, po after 15 mins by paw pressure test; format: organism-based; set-up: dose 10 mg/kg, route oral; settings: in vivo, 0.25 h; summary of the method: as §4

Structure (SMILES) | inhibition (Bos taurus) [%] | Ki [1] [nM] | Activity (Rattus norvegicus [13]) [g] | Activity (Rattus norvegicus [14]) [g] | Activity (Rattus norvegicus [15]) [g] | Activity (Rattus norvegicus [19]) [g] | Activity (Rattus norvegicus [20]) [g] | Activity (Rattus norvegicus [21]) [g] | also measured
Cc1cnn2c1nnc1ccc(OCc3ccccc3)cc12 | > 80 | 1.6 | – | – | – | – | – | – | –
COc1ccccc1COc1ccc2c(c1)n1ncc(C)c1n[n+]2[O-] | > 80 | 3.02 | – | – | – | – | – | – | –
COc1ccccc1CNc1ccc2c(c1)n1ncc(I)c1n[n+]2[O-] | > 80 | 0.138 | – | – | – | – | – | – | –
CC(COc1ccc2c(c1)n1ncc(I)c1n[n+]2[O-])c1ccccc1 (racemic) | > 80 | – | 39 | 40.8 | 43.4 | 59.2 | 61.7 | 58.8 | Time (Mus musculus [2]): 18.1 s; Time (Mus musculus [3]): 18.2 s; Time (Mus musculus [4]): 17.8 s; Time (Mus musculus [5]): 17.7 s; Time (Mus musculus [6]): 17.5 s; Time (Mus musculus [7]): 16.8 s; Time (Mus musculus [8]): 16.4 s; Time (Mus musculus [9]): 17.2 s; Activity (Mus musculus [10]): Active; Activity (Mus musculus [11]): inactive; Activity (Mus musculus [12]): 0%; Activity (Rattus norvegicus [16]): 37.2 g; Activity (Rattus norvegicus [17]): 43.5 g; Activity (Rattus norvegicus [18]): 42.5 g; Activity (Rattus norvegicus [22]): 57.9 g; Activity (Rattus norvegicus [23]): 63.5 g; Activity (Rattus norvegicus [24]): 59.8 g
Cc1cnn2c1n[n+]([O-])c1ccc(OCC(C)c3ccccc3)cc12 (racemic) | > 80 | 361 | – | – | – | – | – | – | –
O=C(OCc1cccs1)c1cnn2c1n[n+]([O-])c1ccc(Cl)cc12 | – | 6.8 | 32.8 | 35.2 | 33.6 | 60.9 | 57.8 | 59.3 | –
Cc1cnn2c1nnc1ccc(NCc3ccccc3)cc12 | > 80 | 2.78 | – | – | – | – | – | – | –
COc1ccccc1CNc1ccc2c(c1)n1ncc(C)c1n[n+]2[O-] | > 80 | 0.78 | – | – | – | – | – | – | –
O=C(c1cccs1)c1cnn2c1n[n+]([O-])c1ccc(Oc3ccccc3)cc12 | – | – | 43.2 | 38.4 | 37.7 | 61.2 | 57.8 | 60.6 | –
